# Laboratory results as given in ChEMBL document CHEMBL4406921, “Discovery of Axelopran (TD-1211): A Peripherally Restricted μ-Opioid Receptor Antagonist” (ACS Med Chem Lett, 2019).
# Activity calls are given as the source filed them. The rule behind the calls is not given here.
# Experiments:
# [1] = Oral bioavailability in human; type: ADME, organism-based; conditions: in vivo
# [2] = tested on: Mus musculus; experiment: Inhibition of morphine-induced delays in intestinal transit in po dosed ICR mouse administered via gavage pretreated with compound and 30 mins later injected with morphine followed 5 mins later by ingestion of test meal and measured after 60 mins; type: functional; conditions: for ED50: read-out: ID50 (the source's name)
# Method in brief: (§1)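 Mice dosed orally; reversal of morphine-induced delay in intestinal transit, delay in gastric emptying, or hot plate antinociception measured; dose-dependent responses fitted to give ID50 in mg/kg.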
# [3] = tested on: Mus musculus; experiment: Inhibition of morphine-induced antinociceptive activity in po dosed ICR mouse administered via gavage pretreated with compound and 30 mins later injected with morphine and measured after 30 mins by hot plate test; type: functional; conditions: for ED50: read-out: ID50 (the source's name); method in brief: as §1
# [4] = Half life in rat liver microsomes at 3 uM; type: ADME, Microsome
# [5] = Half life in dog liver microsomes at 3 uM; type: ADME, Canis lupus familiaris, Microsome
# [6] = biological target: T1, Mu-type opioid receptor (Homo sapiens, UniProt P35372); experiment: Antagonist activity at human recombinant mu opioid receptor expressed in CHO-K1 cell membranes assessed as intrinsic activity at 10 pM to 20 uM incubated for 30 mins in presence of Eu-GTP by DELFIA GTP binding assay relative to DAMGO
# T1 sequence (P35372 whole entry): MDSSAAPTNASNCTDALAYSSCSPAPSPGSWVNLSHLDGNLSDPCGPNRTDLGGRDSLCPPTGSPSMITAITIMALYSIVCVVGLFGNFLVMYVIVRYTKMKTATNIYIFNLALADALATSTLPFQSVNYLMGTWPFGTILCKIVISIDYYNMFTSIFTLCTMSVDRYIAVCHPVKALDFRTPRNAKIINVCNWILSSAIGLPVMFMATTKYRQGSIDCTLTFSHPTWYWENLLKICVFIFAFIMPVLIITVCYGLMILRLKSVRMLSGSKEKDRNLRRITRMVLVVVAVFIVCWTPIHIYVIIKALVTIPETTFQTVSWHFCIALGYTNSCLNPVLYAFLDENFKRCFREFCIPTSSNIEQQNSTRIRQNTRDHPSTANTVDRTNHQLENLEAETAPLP
# [7] = biological target: T1, Mu-type opioid receptor; experiment: Displacement of [3H]-DPN from recombinant human mu opioid receptor expressed in CHO-K1 cell membranes by radioligand binding assay
# Method in brief: (§2)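 Membranes from CHO-K1 cells stably transfected with human recombinant μ or δ receptor, or guinea pig κ receptor; competition with [3H]-DPN radioligand; affinity reported as pKi.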
# [8] = tested on: Mus musculus; experiment: Inhibition of morphine-induced delays in gastric emptying in po dosed ICR mouse administered via gavage pretreated with compound and 30 mins later injected with morphine followed 5 mins later by ingestion of test meal and measured after 60 mins; type: functional; conditions: for ED50: read-out: ID50 (the source's name); method in brief: as §1
# [9] = AUC(0 to t) in Sprague-Dawley rat at 10 mg/kg, po administered via gavage; type: ADME, organism-based; conditions: in vivo
# [10] = biological target: T2, Kappa-type opioid receptor (Cavia porcellus, UniProt P41144); experiment: Displacement of [3H]-DPN from guinea pig kappa opioid receptor expressed in CHO-K1 cell membranes by radioligand binding assay; method in brief: as §2
# T2 sequence (P41144 whole entry): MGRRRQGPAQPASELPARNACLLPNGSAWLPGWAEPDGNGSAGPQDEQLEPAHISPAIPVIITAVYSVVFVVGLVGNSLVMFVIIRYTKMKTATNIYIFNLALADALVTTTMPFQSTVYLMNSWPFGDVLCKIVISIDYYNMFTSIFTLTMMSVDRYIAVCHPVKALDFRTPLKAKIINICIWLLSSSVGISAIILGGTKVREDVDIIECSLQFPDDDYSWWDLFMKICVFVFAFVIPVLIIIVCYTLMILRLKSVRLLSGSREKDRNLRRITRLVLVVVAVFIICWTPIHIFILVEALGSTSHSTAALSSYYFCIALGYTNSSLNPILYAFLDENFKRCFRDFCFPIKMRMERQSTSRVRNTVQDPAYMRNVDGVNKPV
# [11] = Permeability coefficient, Kp in human Caco2 cells; type: ADME, cell-based; conditions: Caco-2, read-out: Kp
# [12] = Half life in human liver microsomes at 3 uM; type: ADME, Microsome
# [13] = biological target: T3, Delta-type opioid receptor (Homo sapiens, UniProt P41143); experiment: Displacement of [3H]-DPN from recombinant human delta opioid receptor expressed in CHO-K1 cell membranes by radioligand binding assay; method in brief: as §2
# T3 sequence (P41143 whole entry): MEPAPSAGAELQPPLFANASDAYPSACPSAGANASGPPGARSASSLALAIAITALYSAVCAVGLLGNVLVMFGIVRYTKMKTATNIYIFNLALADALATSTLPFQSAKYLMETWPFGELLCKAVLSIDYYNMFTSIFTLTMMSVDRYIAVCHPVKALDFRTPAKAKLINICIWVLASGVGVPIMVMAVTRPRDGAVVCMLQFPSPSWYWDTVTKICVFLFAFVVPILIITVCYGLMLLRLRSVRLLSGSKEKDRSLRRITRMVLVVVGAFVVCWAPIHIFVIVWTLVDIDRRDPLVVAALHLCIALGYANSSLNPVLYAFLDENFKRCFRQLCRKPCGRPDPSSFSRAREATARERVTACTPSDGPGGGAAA
# [14] = Oral bioavailability in Sprague-Dawley rat at 10 mg/kg administered via gavage; type: ADME, organism-based; conditions: in vivo
# [15] = Cmax in Sprague-Dawley rat at 10 mg/kg, po administered via gavage; type: ADME, organism-based; design: dose 10 mg/kg, route oral; conditions: in vivo
# [16] = species: Mus musculus; experiment: Peripheral selectivity index, ratio of ID50 for inhibition of morphine-induced delays in gastric emptying in ICR mouse to ID50 for inhibition of morphine-induced delays in intestinal transit in ICR mouse; type: functional
# [17] = species: Mus musculus; experiment: Peripheral selectivity index, ratio of ID50 for inhibition of morphine-induced antinociceptive activity in ICR mouse to ID50 for inhibition of morphine-induced delays in intestinal transit in ICR mouse; type: functional
# Method in brief: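 Mice were dosed orally with antagonist at several doses and challenged with morphine. ID50 values were taken from dose-dependent reversal of morphine-induced hot plate antinociception (CNS) and of morphine-induced delay in intestinal transit (peripheral). The index is the hot plate ID50 divided by the intestinal transit ID50.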
# [18] = Half life in Sprague-Dawley rat at 100 mg/kg, po administered via gavage; type: ADME, organism-based; conditions: in vivo
# Method in brief: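 Male Sprague–Dawley rats received 100 mg/kg by oral gavage, with n = 3. Plasma half-life was taken from the pharmacokinetic profile alongside Cmax, AUC(0–t) and oral bioavailability.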
# [19] = AUC(0 to t) in Sprague-Dawley rat at 100 mg/kg, po administered via gavage; type: ADME, organism-based; conditions: in vivo
# [20] = Cmax in Sprague-Dawley rat at 100 mg/kg, po administered via gavage; type: ADME, organism-based; design: dose 100 mg/kg, route oral; conditions: in vivo
# [21] = Oral bioavailability in Sprague-Dawley rat at 100 mg/kg administered via gavage; type: ADME, organism-based; conditions: in vivo
# [22] = biological target: Mu-type opioid receptor (Cavia porcellus, UniProt P97266); experiment: Antagonist activity at mu opioid receptor in guinea pig ileum assessed as inhibition of electric field stimulated contractions incubated for 15 mins in presence of endomorphin-1; type: tissue-based; conditions: read-out: pA2 (converted)
# Chain of Mu-type opioid receptor (Cavia porcellus, UniProt P97266) (P97266 whole entry): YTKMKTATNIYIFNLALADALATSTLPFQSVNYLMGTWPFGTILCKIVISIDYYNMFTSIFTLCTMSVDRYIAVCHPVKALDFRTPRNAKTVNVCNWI
# [23] = Oral bioavailability in fasted female Beagle dog; type: ADME, organism-based, Canis lupus familiaris; conditions: in vivo
# [24] = tested on: Canis familiaris; experiment: Inhibition of loperamide-induced gastrointestinal contraction in Beagle dog at 3 mg/kg, po incubated with compound followed 15 mins later by treated with loperamide and measured for 30 mins; type: functional, organism-based; conditions: Canis lupus familiaris
# [25] = tested on: Canis familiaris; experiment: Reversal of morphine-induced sedation in Beagle dog at 3 mg/kg, po administered with compound prior to morphine challenge and measured up to 120 mins post-mophine administration; type: functional, organism-based; conditions: Canis lupus familiaris
# [26] = tested on: Canis familiaris; experiment: Reversal of morphine-induced antinociception in Beagle dog at 3 mg/kg, po treated with compound prior to morphine challenge measured after 15 to 45 mins by hot plate test; type: functional, organism-based; conditions: Canis lupus familiaris
# [27] = AUC(0 to t) in Sprague-Dawley rat at 5 mg/kg, po administered via gavage; type: ADME, organism-based; conditions: in vivo
# [28] = biological target: T3, Delta-type opioid receptor; experiment: Antagonist activity at human recombinant delta opioid receptor expressed in CHO-K1 cell membrane assessed as inhibition of DPDPE-induced [35S]-GTPgammaS binding incubated for 30 mins by time resolved fluorescence assay
# [29] = Half life in Sprague-Dawley rat at 5 mg/kg, po administered via gavage; type: ADME, organism-based; conditions: in vivo
# [30] = biological target: Kappa-type opioid receptor (Cavia porcellus) (UniProt P41144); experiment: Antagonist activity at guinea pig recombinant kappa opioid receptor expressed in CHO-K1 cell membrane assessed as inhibition of U69593-induced [35S]-GTPgammaS binding incubated for 30 mins by time resolved fluorescence assay
# Chain of Kappa-type opioid receptor (Cavia porcellus) (P41144 whole entry): as the sequence (P41144 whole entry) above
# [31] = tested on: Rattus norvegicus; experiment: Reversal of morphine-induced antinociception in Sprague-Dawley rat at >60 mg/kg, po pretreated for 30 mins followed by morphine injection and measured after 60 mins by hot plate test; type: functional, organism-based
# [32] = biological target: T1, Mu-type opioid receptor; experiment: Antagonist activity at human recombinant mu opioid receptor expressed in CHO-K1 cell membrane assessed as inhibition of DAMGO-induced GTP binding incubated for 30 mins in presence of Eu-GTP by DELFIA GTP binding assay
# [33] = Protein binding in human plasma; type: ADME, cell-free; conditions: read-out: PPB
# [34] = biological target: T2, Kappa-type opioid receptor; experiment: Antagonist activity at kappa opioid receptor in guinea pig ileum assessed as inhibition of electric field stimulated tissue contraction incubated for 15 mins in presence of U69593; type: tissue-based; conditions: read-out: pA2 (converted)
# [35] = Oral bioavailability in Sprague-Dawley rat at 5 mg/kg administered via gavage; type: ADME, organism-based; conditions: in vivo
# [36] = tested on: Rattus norvegicus; experiment: Reversal of castor oil-induced diarrhea in po dosed Sprague-Dawley rat po administered with compound and loperamide at 45 mins and 15 mins prior to castor oil administration and measured after 2 hrs; type: functional; conditions: read-out: ID50 (the source's name)
# [37] = Oral bioavailability in fasted male Beagle dog; type: ADME, organism-based, Canis lupus familiaris; conditions: in vivo
# [38] = tested on: Mus musculus; experiment: Inhibition of morphine-dependent CNS-mediated withdrawal response in Swiss Webster mouse at 30 mg/kg, po after 60 mins; type: functional, organism-based
# [39] = tested on: Rattus norvegicus; experiment: Reversal of loperamide-induced delay in gastric emptying in po dosed Sprague-Dawley rat administered with compound and loperamide at 35 mins and 5 mins prior to test meal respectively measured after 60 mins; type: functional; conditions: read-out: ID50 (the source's name)
# [40] = species: Mesocricetus auratus; experiment: Antagonist activity at delta opiod receptor in golden syrian hamster vas deferens assessed as inhibition of electric field stimulated tissue contraction incubated for 15 mins in presence of […]
# [41] = Drug uptake in rat brain at 20 mg/kg, po; type: ADME, organism-based; conditions: in vivo
# Method in brief: (§3)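 Rats given 20 mg/kg orally; CSF, brain and plasma concentrations measured to estimate CNS penetration.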
# [42] = tested on: MDR1; experiment: Efflux ratio of permeability in dog MDCK-MDR1 cells; type: ADME, cell-based, Canis lupus familiaris
# [43] = Drug uptake in rat cerebrospinal fluid at 20 mg/kg, po; type: ADME, organism-based; conditions: in vivo; method in brief: as §3
# [44] = Efflux ratio of permeability in human Caco2 cells; type: ADME, cell-based; conditions: Caco-2
# [45] = Cmax in Sprague-Dawley rat at 5 mg/kg, po administered via gavage; type: ADME, organism-based; design: dose 5 mg/kg, route oral; conditions: in vivo
smiles,measurement,setting,value
C[C@H]1CN(C[C@H](Cc2ccccc2)C(=O)NCC(=O)O)CC[C@H]1c1cccc(O)c1,bioavailability,[1],6%
same,ED50,[2],2.5 mg/kg
same,ED50,[3],> 20 mg/kg
same,half-life at 3 µM,[4],> 1.5 h
same,half-life at 3 µM,[5],> 1.5 h
same,Intrinsic activity,[6],-7%
same,Ki,[7],0.316 nM
same,ED50,[8],0.6 mg/kg
same,AUC(0-t),[9],2 ng·h/mL
same,Ki,[10],5.01 nM
same,Papp,[11],3 ×10⁻⁶ cm/s
same,half-life at 3 µM,[12],> 1.5 h
same,Ki,[13],5.01 nM
same,bioavailability,[14],0.1%
same,Cmax,[15],10 ng/mL
same,Selectivity Index,[16],>33
same,Selectivity Index,[17],>8
C[N+]1(CC2CC2)CC[C@]23c4c5ccc(O)c4O[C@H]2C(=O)CC[C@@]3(O)[C@H]1C5.[Br-] (some centres undefined) [METHYLNALTREXONE BROMIDE],bioavailability,[1],< 1%
same,ED50,[2],67 mg/kg
same,half-life,[18],2.8 h
same,half-life at 3 µM,[4],> 1.5 h
same,half-life at 3 µM,[5],> 1.5 h
same,Intrinsic activity,[6],19%
same,AUC(0-t),[19],490 ng·h/mL
same,ED50,[8],25 mg/kg
same,Cmax,[20],570 ng/mL
same,bioavailability,[21],2.6%
same,Papp,[11],2 ×10⁻⁶ cm/s
same,half-life at 3 µM,[12],> 1.5 h
NC(=O)c1cccc([C@H]2C[C@H]3CC[C@@H](C2)N3CCN(CC2CCCCC2)C(=O)[C@@H](O)CO)c1.O=S(=O)(O)O [AXELOPRAN SULFATE],Kb,[22],0.0794 nM
same,inhibition,[2],Dose-dependent effect
same,ED50,[2],0.35 mg/kg
same,bioavailability,[23],29%
same,inhibition,[24],Active
same,inhibition,[25],Active
same,inhibition,[26],Active
same,AUC(0-t),[27],470 ng·h/mL
same,inhibition,[3],Dose-dependent effect
same,ED50,[3],14 mg/kg
same,half-life at 3 µM,[4],1.45 h
same,half-life at 3 µM,[5],0.45 h
same,Intrinsic activity,[6],-3%
same,pKb,[28],8.8
same,half-life,[29],1.3 h
same,Ki,[7],0.158 nM
same,inhibition,[8],Dose-dependent effect
same,ED50,[8],0.087 mg/kg
same,pKb,[30],9.5
same,inhibition,[31],Active
same,pKb,[32],9.6
same,fraction unbound,[33],0.7 to 0.77
same,Kb,[34],1.58 nM
same,Ki,[10],0.126 nM
same,bioavailability,[35],27%
same,Papp,[11],5 ×10⁻⁶ cm/s
same,ED50,[36],0.01 mg/kg
same,bioavailability,[37],45%
same,half-life at 3 µM,[12],1.5 h
same,Ki,[13],1.58 nM
same,inhibition,[38],inactive
same,ED50,[39],0.24 mg/kg
same,pKb,[40],8.4
same,Drug uptake,[41],< 2%
same,efflux ratio,[42],24
same,Drug uptake,[43],< 2%
same,Selectivity Index,[16],161
same,Selectivity Index,[17],40
same,efflux ratio,[44],10
same,Cmax,[45],210 ng/mL
